Assay results pooled from the literature.
Each line is one published result; the experiments were not run side by side.
JAK2: Tyrosine-protein kinase JAK2 (JAK2, Homo sapiens, UniProt O60674)
JAK2 JH1: Tyrosine-protein kinase JAK2, JH1 (JAK2, Homo sapiens, UniProt O60674)

SMILES	target	read-out	action	method	concentration	endpoint	result
Cn1cc(-c2cc(F)cc(N3CCn4c(cc5c4CCCC5)C3=O)c2CO)cc(Nc2ccc(N3CCN(C4COC4)CC3)cn2)c1=O	JAK2	enzyme activity	inhibitor		0.1 µM	inhibition	8%
O=c1[nH]c2ccccc2n1C1CCN(Cc2ccc(-c3[nH]c4cc5ncnc5cc4nc3-c3ccccc3)cc2)CC1	JAK2	cell-free assay			0.5 µM	remaining signal	104%
COc1ncccc1-c1cnn2ccc(N3CCN(C(=O)OC(C)C)CC3)nc12	JAK2	binding		competition with immobilised ligand	1 µM	remaining binding	89%
N#CC1(c2ccccn2)CCN(Cc2cc(C(=O)O)c(=O)n3ccccc23)CC1	JAK2 JH1	cell-free assay		competition with immobilised ligand	1 µM	remaining binding	96%
Nc1ncc(-c2nc(N3CCOCC3)nc(N3CCOCC3)n2)c(C(F)F)n1	JAK2 JH1	binding		competition with immobilised ligand	10 µM	remaining binding	65%
CC(C)(C)c1cc(C=C(C#N)C#N)cc(Br)c1O	JAK2	enzyme activity	inhibitor		0.5 µM	remaining activity	107%
C#Cc1n[nH]c2c(-c3cn(C(C)c4ccccn4)c(=O)[nH]c3=O)cc(F)cc12 (stereo not drawn)	JAK2	enzyme activity	inhibitor		1 µM	inhibition	-4.2%
Cn1cc(-c2cccc(N3CCc4c(sc5c4CC(C)(C)C5)C3=O)c2CO)cc(Nc2ccncn2)c1=O	JAK2	enzyme activity	inhibitor		1 µM	inhibition	-5%
Cn1cncc1[C@](O)(COc1ccc(C#N)cc1-c1ccc(OC(F)(F)F)cc1)c1ccc(C#N)cc1	JAK2 JH1	cell-free assay		competition with immobilised ligand	1 µM	remaining binding	91%
